According to ChEMBL document CHEMBL4138098, “Synthesis and pharmacological evaluation of neurosteroid photoaffinity ligands” (Eur J Med Chem, 2017):
Active and inactive are the calls of the source. No cut-off for these calls is given here.

Assays:
[1] = molecular target: T1, GABA-A receptor; alpha-1/beta-2/gamma-2 (Homo sapiens, UniProt P14867+P18507+P47870); experiment: Positive allosteric modulation of human GABAA receptor alpha1beta2gamma2L expressed in Xenopus laevis oocytes assessed as potentiation of GABA chloride current incubated for 15 to 25 secs by two-electrode voltage clamp assay; format: cell-based
T1 sequence (P14867 whole entry): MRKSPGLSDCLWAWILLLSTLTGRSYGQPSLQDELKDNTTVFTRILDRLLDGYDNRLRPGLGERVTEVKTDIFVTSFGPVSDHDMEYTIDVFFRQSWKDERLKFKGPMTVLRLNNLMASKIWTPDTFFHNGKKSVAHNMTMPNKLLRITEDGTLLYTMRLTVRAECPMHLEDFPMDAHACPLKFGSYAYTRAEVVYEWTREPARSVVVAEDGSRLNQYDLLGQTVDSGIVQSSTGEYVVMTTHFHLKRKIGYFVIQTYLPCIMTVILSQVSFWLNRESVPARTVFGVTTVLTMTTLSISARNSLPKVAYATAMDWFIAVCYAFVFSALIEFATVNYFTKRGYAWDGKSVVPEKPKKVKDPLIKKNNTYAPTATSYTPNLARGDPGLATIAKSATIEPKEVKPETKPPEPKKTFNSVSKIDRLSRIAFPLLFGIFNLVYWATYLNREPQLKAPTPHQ
T1 sequence (P47870 whole entry): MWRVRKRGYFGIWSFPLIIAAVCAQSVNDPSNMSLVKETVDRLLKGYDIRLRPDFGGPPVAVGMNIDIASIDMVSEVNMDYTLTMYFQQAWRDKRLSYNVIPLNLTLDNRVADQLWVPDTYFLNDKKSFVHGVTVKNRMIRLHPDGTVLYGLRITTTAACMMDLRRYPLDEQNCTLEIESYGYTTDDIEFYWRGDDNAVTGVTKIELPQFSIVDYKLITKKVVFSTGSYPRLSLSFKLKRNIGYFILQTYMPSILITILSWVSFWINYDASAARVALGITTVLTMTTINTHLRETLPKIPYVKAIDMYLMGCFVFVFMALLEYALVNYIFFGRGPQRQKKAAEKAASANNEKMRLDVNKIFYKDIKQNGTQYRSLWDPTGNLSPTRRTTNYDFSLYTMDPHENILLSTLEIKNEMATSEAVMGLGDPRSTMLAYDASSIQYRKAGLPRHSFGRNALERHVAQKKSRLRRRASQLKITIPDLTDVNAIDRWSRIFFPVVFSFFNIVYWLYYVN
T1 sequence (P18507 whole entry): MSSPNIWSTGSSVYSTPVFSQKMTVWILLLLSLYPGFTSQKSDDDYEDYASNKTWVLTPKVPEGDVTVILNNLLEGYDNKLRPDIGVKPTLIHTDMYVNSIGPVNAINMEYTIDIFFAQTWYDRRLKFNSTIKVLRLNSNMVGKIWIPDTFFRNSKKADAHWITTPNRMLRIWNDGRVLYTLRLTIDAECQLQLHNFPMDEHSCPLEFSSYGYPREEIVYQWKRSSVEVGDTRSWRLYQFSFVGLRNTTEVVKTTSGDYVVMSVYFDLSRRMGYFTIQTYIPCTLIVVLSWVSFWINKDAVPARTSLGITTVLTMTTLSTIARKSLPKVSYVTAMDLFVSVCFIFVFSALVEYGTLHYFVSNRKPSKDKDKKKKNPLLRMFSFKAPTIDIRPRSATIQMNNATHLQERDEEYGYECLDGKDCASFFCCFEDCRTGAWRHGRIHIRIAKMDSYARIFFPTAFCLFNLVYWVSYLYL
Procedure, shortened: (§1)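 Xenopus laevis oocytes injected with ~100 ng cRNA of human α1, β2, γ2L (1:1:2). Two-electrode voltage clamp at −50 mV, room temperature, perfused with ND96 pH 7.5. Compound diluted from DMSO stock into ND96 (≤1% DMSO final). Applied 15–25 s with ~3 min washes.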

[2] = molecular target: T2, Gamma-aminobutyric acid receptor subunit beta-3 (Homo sapiens) (UniProt P28472); experiment: Binding affinity to human GABAA receptor beta3 assessed as photolabeling at 0.7 uM after 30 mins by Coomassie blue staining based fluorographic method relative to control; details: tested as the 3H-labelled form
T2 sequence (whole entry): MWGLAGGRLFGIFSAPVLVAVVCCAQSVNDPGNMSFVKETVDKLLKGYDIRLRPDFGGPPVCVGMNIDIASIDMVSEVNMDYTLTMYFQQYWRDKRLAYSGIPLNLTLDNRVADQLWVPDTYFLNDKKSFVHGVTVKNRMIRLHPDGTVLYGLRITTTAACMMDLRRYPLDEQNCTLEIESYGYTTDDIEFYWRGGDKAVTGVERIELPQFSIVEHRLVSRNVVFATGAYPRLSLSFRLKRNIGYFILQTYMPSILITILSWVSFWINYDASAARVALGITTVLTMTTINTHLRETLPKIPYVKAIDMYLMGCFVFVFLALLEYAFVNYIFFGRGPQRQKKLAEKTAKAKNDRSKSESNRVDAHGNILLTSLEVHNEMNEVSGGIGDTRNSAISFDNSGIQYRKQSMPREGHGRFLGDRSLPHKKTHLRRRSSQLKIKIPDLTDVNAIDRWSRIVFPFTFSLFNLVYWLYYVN

[3] = system: Anura; experiment: Potency index, ratio of Alphaxalone EC50 to compound EC50 for anesthetic activity in tadpole; format: functional
[4] = molecular target: T3, Gamma-aminobutyric acid receptor subunit alpha-1 (Homo sapiens) (UniProt P14867); experiment: Binding affinity to human GABAA receptor alpha1 assessed as photolabeling at 0.7 uM after 30 mins by Coomassie blue staining based fluorographic method relative to control; details: tested as the 3H-labelled form
T3 sequence (whole entry): T1 sequence (P14867 whole entry)

[5] = molecular target: T4, GABA-A receptor; alpha-1/beta-3/gamma-2 (Homo sapiens) (UniProt P14867+P18507+P28472); experiment: Binding affinity to human GABAA receptor alpha1beta3gamma2 expressed in HEK293 TetR cells assessed as photolabeling at 0.4 uM after 30 mins in presence of 100 uM bicuculline by coomassie blue staining based fluorographic method; format: cell-based; details: tested as the 3H-labelled form
[6] = system: Anura; experiment: Anesthetic activity in tadpole assessed as loss of righting reflexes; format: functional, organism-based
[7] = molecular target: T4, GABA-A receptor; alpha-1/beta-3/gamma-2 (Homo sapiens); experiment: Induction of [3H]R-mTFD-MPAB photoincorporation at human GABAA receptor alpha1beta3gamma2 expressed in HEK293 TetR cells at 10 uM after 30 mins by liquid scintillation counting method relative to control; format: cell-based
Procedure, shortened: (§2)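 Radioligand resuspended 30 min at 4°C; unlabeled steroid added (0.5% methanol final), 30 min at 4°C. Irradiated 30 min on ice at 365 nm. SDS-PAGE; stained subunit bands excised and counted by liquid scintillation; duplicates, means and ranges.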

[8] = molecular target: GABA-A receptor; alpha-1/beta-2/gamma-2 (Homo sapiens) (UniProt P14867+P47870+P18507); experiment: Positive allosteric modulation of human GABAA receptor alpha1beta2gamma2L expressed in Xenopus laevis oocytes assessed as potentiation of GABA chloride current up to 100 uM incubated for 15 to 25 secs by two-electrode voltage clamp assay relative to control; format: cell-based; procedure, shortened: as §1
[9] = molecular target: T4, GABA-A receptor; alpha-1/beta-3/gamma-2 (Homo sapiens); experiment: Binding affinity to human GABAA receptor alpha1beta3gamma2 expressed in HEK293 TetR cells assessed as photolabeling at 0.4 uM after 30 mins in presence of 300 uM GABA by coomassie blue staining based fluorographic method; format: cell-based; details: tested as the 3H-labelled form
[10] = system: Anura; experiment: Anesthetic activity in tadpole assessed as loss of righting reflexes at 0.03 to 10 uM pretreated with tadpole followed by compound washout and transfer to fresh water measured up to 1 hr; format: functional, organism-based
[11] = molecular target: T4, GABA-A receptor; alpha-1/beta-3/gamma-2 (Homo sapiens); experiment: Binding affinity to human GABAA receptor alpha1beta3gamma2 expressed in HEK293 TetR cells assessed as photolabeling at 0.4 uM after 30 mins in presence of 300 uM GABA and 30 uM alphaxalone by coomassie blue staining based fluorographic method; format: cell-based; details: tested as the 3H-labelled form
[12] = molecular target: T4, GABA-A receptor; alpha-1/beta-3/gamma-2 (Homo sapiens); experiment: Induction of [3H]azietomidate photoincorporation at human GABAA receptor alpha1beta3gamma2 expressed in HEK293 TetR cells at 1 uM after 30 mins by liquid scintillation counting method relative to control; format: cell-based; procedure, shortened: as §2
[13] = molecular target: T5, GABA-A receptor; alpha-1/beta-3/gamma-2 (Homo sapiens, UniProt P14867+P18507+P28472); experiment: (§3) Displacement of [3H]muscimol from human GABAA receptor alpha1beta3gamma2 expressed in HEK293 TetR cell membranes after 1 hr by liquid scintillation counting method
T5 sequence (P14867 whole entry): T1 sequence (P14867 whole entry)
T5 sequence (P18507 whole entry): T1 sequence (P18507 whole entry)
T5 sequence (P28472 whole entry): T2 sequence (whole entry)
Procedure, shortened: (§4)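 Membranes from HEK293 TetR cells expressing human α1β3γ2 GABAA receptor (200 μg protein) in 10 mM phosphate pH 7.4, 200 mM KCl, 1 mM EDTA. Filtered on PEI-treated GF/B filters, washed cold, scintillation counted. Triplicates, mean ± SD.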

[14] = molecular target: T4, GABA-A receptor; alpha-1/beta-3/gamma-2 (Homo sapiens); experiment: as §3; procedure, shortened: as §4
[15] = molecular target: T4, GABA-A receptor; alpha-1/beta-3/gamma-2 (Homo sapiens); experiment: Induction of [3H]R-mTFD-MPAB photoincorporation at human GABAA receptor alpha1beta3gamma2 expressed in HEK293 TetR cells at 0.3 to 1 uM after 30 mins by liquid scintillation counting method; format: cell-based; procedure, shortened: as §2
[16] = molecular target: T4, GABA-A receptor; alpha-1/beta-3/gamma-2 (Homo sapiens); experiment: Binding affinity to human GABAA receptor alpha1beta3gamma2 expressed in HEK293 TetR cells assessed as photolabeling at 0.7 uM after 30 mins in presence of 300 uM GABA by coomassie blue staining based fluorographic method; format: cell-based; details: tested as the 3H-labelled form
[17] = molecular target: T4, GABA-A receptor; alpha-1/beta-3/gamma-2 (Homo sapiens); experiment: Induction of [3H]azietomidate photoincorporation at human GABAA receptor alpha1beta3gamma2 expressed in HEK293 TetR cells at 0.3 to 1 uM after 30 mins by liquid scintillation counting method; format: cell-based; procedure, shortened: as §2
[18] = system: Anura; experiment: Anesthetic activity in tadpole assessed as loss of righting reflexes at 0.01 to 1 uM pretreated with tadpole followed by compound washout and transfer to fresh water measured up to 1 hr; format: functional, organism-based
[19] = molecular target: T4, GABA-A receptor; alpha-1/beta-3/gamma-2 (Homo sapiens); experiment: Binding affinity to human GABAA receptor alpha1beta3gamma2 expressed in HEK293 TetR cells assessed as photolabeling at 0.7 uM after 30 mins in presence of 100 uM bicuculline by coomassie blue staining based fluorographic method; format: cell-based; details: tested as the 3H-labelled form
[20] = molecular target: T4, GABA-A receptor; alpha-1/beta-3/gamma-2 (Homo sapiens); experiment: Binding affinity to human GABAA receptor alpha1beta3gamma2 expressed in HEK293 TetR cells assessed as photolabeling at 0.7 uM after 30 mins in presence of 300 uM GABA and 30 uM alphaxalone by coomassie blue staining based fluorographic method; format: cell-based; details: tested as the 3H-labelled form
[21] = molecular target: T4, GABA-A receptor; alpha-1/beta-3/gamma-2 (Homo sapiens); experiment: Induction of [3H]R-mTFD-MPAB photoincorporation at human GABAA receptor alpha1beta3gamma2 expressed in HEK293 TetR cells at 30 uM after 30 mins by liquid scintillation counting method; format: cell-based
Procedure, shortened: (§5)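 Purified FLAG-tagged human α1β3γ2 GABAAR from tetracycline-inducible HEK293S cells, in 5 mM CHAPS/0.2 mM asolectin. Equilibrated 30 min at 4°C with 3 μM [3H]azietomidate or 1 μM [3H]R-mTFD-MPAB, then with test drug (final methanol 0.5%) for another 30 min at 4°C. Irradiated on ice at 365 nm for 30 min. Stained subunit bands excised from SDS-PAGE gels; 3H counted by liquid scintillation.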

[22] = molecular target: T4, GABA-A receptor; alpha-1/beta-3/gamma-2 (Homo sapiens); experiment: Induction of [3H]azietomidate photoincorporation at human GABAA receptor alpha1beta3gamma2 expressed in HEK293 TetR cells at 30 uM after 30 mins by liquid scintillation counting method; format: cell-based; procedure, shortened: as §5

| Structure (SMILES) | EC50 [1] [nM] | Activity [2] [%] | Ratio EC50 [3] | Activity [4] [%] | EC50 [6] [nM] | fold change (FC) [8] | Activity [10] | EC50 [13] [nM] | inhibition [14] | further results |
| --- | --- | --- | --- | --- | --- | --- | --- | --- | --- | --- |
| CC(=O)[C@H]1CC[C@H]2[C@@H]3CC[C@H]4C[C@H](O)CC[C@]4(C)[C@H]3[C@@H](OC(=O)c3c(F)c(F)c(N=[N+]=[N-])c(F)c3F)C[C@]12C | 500 | 10 | 2.6 | 6 | 720 | 17 | inactive | 770 | Dose-dependent effect | Activity [5]: Active; Activity [7]: 75%; Activity [9]: Active; Activity [11]: Active; Activity [12]: 50% |
| CC(=O)[C@H]1CC[C@H]2[C@@H]3CC[C@H]4C[C@H](O)CC[C@]4(C)[C@H]3C3(C[C@]12C)N=N3 | 200 | 0.4 | 17 | 0.2 | 110 | 30 | – | 250 | Dose-dependent effect | Activity [15]: Active; Activity [16]: Active; Activity [17]: Active; Activity [18]: inactive; Activity [19]: Active; Activity [20]: Active |
| CC(=O)[C@H]1CC[C@H]2[C@@H]3CC[C@H]4C[C@H](O)CC[C@]4(C)[C@H]3C(=O)C[C@]12C [ALFAXALONE] | – | – | – | – | 1900 | – | inactive | – | Dose-dependent effect | Activity [21]: Active; Activity [22]: Active |
